Results: ChEMBL document CHEMBL4017507 (J Med Chem, 2017)

What was measured:
[1] = Cytotoxicity against human HEL cells assessed as alteration to cell morphology by microscopic analysis; format: cell-based
Summary of the method: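 Minimal cytotoxic concentration is the compound concentration giving a microscopically visible alteration of HEL cell morphology, scored in the antiviral assay cultures.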

Human alphaherpesvirus 1 [2] = assay: Antiviral activity against ACV-resistant thymidine kinase deficient Herpes simplex virus 1 KOS infected in human HEL cells assessed as inhibition of virus-induced cytopathic effect; format: functional, cell-based; conditions: Human alphaherpesvirus 1, KOS
Summary of the method: (§1)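 Confluent HEL fibroblast monolayers were inoculated in 96-well plates with 100 CCID50 of virus in the presence of serially varied compound concentrations. Cytopathicity was scored once untreated infected controls reached full CPE.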

Human alphaherpesvirus 1 [3] = assay: Antiviral activity against Herpes simplex virus 1 KOS infected in human HEL cells assessed as inhibition of virus-induced cytopathic effect; format: functional, cell-based; conditions: Human alphaherpesvirus 1, KOS; summary of the method: as §1
CCRF-CEM = assay: Cytostatic activity human CEM cells assessed as reduction in cell viability after 72 hrs by cell counting method; format: cell-based; conditions: ccrf-cem, 72 h
Summary of the method: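 (5–7.5) × 10^? CEM cells per well were grown with compound for 72 h at 37 °C under humidified CO2. Cells were counted in a Coulter counter.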

Human betaherpesvirus 5 [4] = assay: Antiviral activity against human cytomegalovirus Davis infected in human HEL cells assessed as inhibition of virus-induced cytopathic effect; format: functional, cell-based; conditions: Human betaherpesvirus 5, Davis; summary of the method: as §1
Human alphaherpesvirus 3 [5] = assay: Antiviral activity against thymidine kinase deficient Varicella-Zoster virus 07-1 infected in human HEL cells assessed as inhibition of virus-induced cytopathic effect; format: functional, cell-based; conditions: Human alphaherpesvirus 3, 07-1, HEL
Summary of the method: (§2)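 Confluent HEL fibroblast cultures were inoculated with 20 PFU of VZV in the presence of varying compound concentrations. Plaque formation was recorded once untreated infected controls reached completion.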

Human betaherpesvirus 5 [6] = assay: Antiviral activity against human cytomegalovirus AD-169 infected in human HEL cells assessed as inhibition of virus-induced cytopathic effect; format: functional, cell-based; conditions: Human betaherpesvirus 5, AD-169, HEL; summary of the method: as §1
Human alphaherpesvirus 2 = assay: Antiviral activity against Herpes simplex virus 2 G infected in human HEL cells assessed as inhibition of virus-induced cytopathic effect; format: functional, cell-based; conditions: Human alphaherpesvirus 2, strain G; summary of the method: as §1
HEL = assay: Cytotoxicity against human HEL cells assessed as cell growth inhibition by cell counting method; format: cell-based
Human alphaherpesvirus 3 [7] = assay: Antiviral activity against Varicella-Zoster virus OKA infected in human HEL cells assessed as inhibition of virus-induced cytopathic effect; format: functional, cell-based; conditions: Human alphaherpesvirus 3, strain Oka vaccine; summary of the method: as §2
[8] = system: Human immunodeficiency virus 1; assay: Antiviral activity against HIV1 X4LAI.04 infected in human tonsillar tissues assessed as inhibition of virus-induced cytopathic effect by p24gag-based luminex assay; format: functional; conditions: Human immunodeficiency virus 1, X4LAI.04
Summary of the method: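 Tonsillectomy tissue blocks of 2–3 mm³ were cultured on collagen sponge gels at the air–liquid interface, 27 blocks per donor per condition. Blocks were pretreated with compound overnight, infected with HIV-1 X4LAI.04 and cultured 12 days, with drug replenished at each medium change every 3 days. Medium p24 was measured by Luminex. Inhibition was calculated against untreated tissue, and EC50 was derived from it.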

MT4 = assay: Cytotoxicity against human MT4 cells assessed as reduction in cell viability by cell counting method; format: cell-based
Summary of the method: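 MT-4 cultures, untreated or treated, were assessed with an automated cell counter using propidium iodide staining to enumerate total and dead cells.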

[9] = system: Human immunodeficiency virus 1; assay: Antiviral activity against HIV1 X4LAI.04 infected in human MT4 cells assessed as decrease in viral replication by p24gag-based luminex assay; format: functional, cell-based; conditions: Human immunodeficiency virus 1, X4LAI.04, MT4
Summary of the method: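 10^6 MT-4 cells were infected with HIV-1 X4LAI.04 (7 ng p24) for 2 h at 37 °C, then washed with PBS and resuspended. Compounds were added and cultures were kept 3 days at 37 °C. Supernatant p24 was measured by bead-based Luminex. Inhibition was calculated as (1 − p24 treated/p24 untreated) × 100, and EC50 was derived from it.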

| SMILES | MCC [1] [µM] | EC50 (Human alphaherpesvirus 1 [2]) [µM] | EC50 (Human alphaherpesvirus 1 [3]) [µM] | CC50 (CCRF-CEM) [µM] | EC50 (Human betaherpesvirus 5 [4]) [µM] | EC50 (Human alphaherpesvirus 3 [5]) [µM] | EC50 (Human betaherpesvirus 5 [6]) [µM] | EC50 (Human alphaherpesvirus 2) [µM] | CC50 (HEL) [µM] | EC50 (Human alphaherpesvirus 3 [7]) [µM] | EC50 [8] [µM] | IC50 (MT4) [µM] | EC50 [9] [µM] |
| --- | --- | --- | --- | --- | --- | --- | --- | --- | --- | --- | --- | --- | --- |
| Nc1nc(O)c2ncn(CSC(CO)CO)c2n1 | 50 to 100 | 1.6 | 0.4 | > 500 | 40.8 | > 50 | > 50 | 0.5 | > 100 | 6.9 | > 30 | > 150 | > 150 |
| COc1nc(N)nc2c1ncn2CCC(COP(=O)(N[C@@H](C)C(=O)OCc1ccccc1)Oc1ccccc1)COP(=O)(N[C@@H](C)C(=O)OCc1ccccc1)Oc1ccccc1 (some centres undefined) | 50 to 100 | 100 | 100 | 19 | 37 | 20 | > 50 | > 100 | 25 | 22 | – | 20 | 12 |
| CCOC(=O)[C@H](C)NP1(=O)OCC(OCn2cnc3c(=O)[nH]c(N)nc32)CO1 (some centres undefined) | – | – | – | – | – | – | – | – | – | – | 4.6 | > 150 | 22 |
| C[C@H](NP(=O)(OCC(CO)CCn1cnc2c(=O)[nH]c(N)nc21)Oc1ccccc1)C(=O)OCc1ccccc1 (some centres undefined) | 50 to 100 | ≥ 100 | 8 | > 250 | > 50 | 45 | > 50 | 16 | > 100 | 2.6 | > 20 | > 150 | 10 |
| Nc1nc(Cl)c2ncn(CCC(CO)CO)c2n1 | 50 to 100 | > 100 | > 100 | 400 | > 50 | > 50 | > 50 | > 100 | > 100 | > 50 | > 60 | > 150 | > 150 |
| C[C@H](NP(=O)(OCC(CO)OCn1cnc2c(=O)[nH]c(N)nc21)Oc1cccc2ccccc12)C(=O)OCc1ccccc1 (some centres undefined) | > 100 | 3 | 0.4 | – | 6.5 | 28.2 | 9.5 | 0.5 | – | 9.5 | 11 | 100 | 8 |
| CCC(C)(C)COC(=O)[C@H](C)NP(=O)(OCC(CO)CCn1cnc2c(OC)nc(N)nc21)Oc1cccc2ccccc12 (some centres undefined) | 50 to 100 | ≥ 20 | 11 | 18 | > 50 | 9.7 | 43 | 10 | 28 | 4.4 | – | 17 | 24 |
| CC(=O)OCC(CO)OCn1cnc2c(Cl)nc(N)nc21 (centres undefined) | – | – | – | ≥ 250 | – | – | – | – | – | – | > 10 | > 150 | > 150 |
| C[C@H](NP(=O)(OCC(COP(=O)(N[C@@H](C)C(=O)OCc1ccccc1)Oc1ccccc1)SCn1cnc2c(=O)[nH]c(N)nc21)Oc1ccccc1)C(=O)OCc1ccccc1 (some centres undefined) | 50 to 100 | > 100 | > 100 | 77 | > 50 | > 50 | > 50 | > 100 | > 100 | 23 | > 3 | 21 | 24 |
